This experiment has as its system Human adult epidermal keratinocytes. The experiment is described as follows: Cell internalization in vitro. Type of experiment: cell-based. An outline of the steps:
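FITC-labelled peptide carrier (1, 4, 7 or 10 mg/mL in medium; 30 or 120 min) on keratinocytes seeded on poly-D-lysine glass dishes, grown 24 h in supplemented EpiLife at 37 °C, 5% CO2. Free-carrier arm: 0.1 mg/mL labelled peptide, 15 min, ± 10 mg/mL unlabelled carrier. Medium-only control. Hoechst 33342 nuclear stain, Trolox-HBSS washes, ethidium bromide to exclude dead cells, then confocal imaging. Mean ± SD.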

Consider “FITC-AC-TGSTQHQ-CG, Disulfide Bridge 2–10 (disulfide) [FITC-SPACE peptide]”, for which the “increase of uptake by addition of free SPACE peptide” value (15 min, 0.1 mg/mL FITC-SPACE peptide with vs without 10 mg/mL unlabeled SPACE peptide, mean ± SD n=3) was determined as 3.9±1.5 fold. For the same substance, the intracellular localization result (15 min, 0.1 mg/mL, absence of excess free SPACE peptide) is recorded as “localized primarily in punctate spots”; the intracellular localization result (15 min, 0.1 mg/mL, with 10 mg/mL free SPACE peptide) is on record as “cytoplasmic localization”; the intracellular localization entry (120 min, concentrations of 1–4 mg/mL) is “punctate fluorescent spots”; the intracellular localization result (120 min, higher concentrations (7, 10 mg/mL)) was “diffused throughout the cytoplasm”.

The record behind these values is publication PMC4425738 (Journal of controlled release : official journal of the …, 2014).
